Data: ChEMBL document CHEMBL1132196, “Synthesis, biochemical evaluation, and classical and three-dimensional quantitative structure-activity relationship studies of 7-substituted-1,2,3,4-tetrahydroisoquinolines and their relative affinities toward phenylethanolamine N-methyltransferase and the alpha2-adrenoceptor” (J Med Chem, 1999)

How the values were obtained:
Bos taurus = species: Bos taurus; test: Binding selectivity against PNMT and alpha-2-adrenoceptors, measured as a ratio of respective in vitro Ki's.
[1] = molecular target: T1, Adrenergic receptor alpha-2 (Rattus norvegicus, UniProt P22086+P19328+P22909); test: In vitro inhibitory activity against Alpha-2 adrenergic receptor using [3H]clonidine as radioligand in male Sprague-Dawley rats; assay type: protein assay
T1 sequence (P22086 whole entry): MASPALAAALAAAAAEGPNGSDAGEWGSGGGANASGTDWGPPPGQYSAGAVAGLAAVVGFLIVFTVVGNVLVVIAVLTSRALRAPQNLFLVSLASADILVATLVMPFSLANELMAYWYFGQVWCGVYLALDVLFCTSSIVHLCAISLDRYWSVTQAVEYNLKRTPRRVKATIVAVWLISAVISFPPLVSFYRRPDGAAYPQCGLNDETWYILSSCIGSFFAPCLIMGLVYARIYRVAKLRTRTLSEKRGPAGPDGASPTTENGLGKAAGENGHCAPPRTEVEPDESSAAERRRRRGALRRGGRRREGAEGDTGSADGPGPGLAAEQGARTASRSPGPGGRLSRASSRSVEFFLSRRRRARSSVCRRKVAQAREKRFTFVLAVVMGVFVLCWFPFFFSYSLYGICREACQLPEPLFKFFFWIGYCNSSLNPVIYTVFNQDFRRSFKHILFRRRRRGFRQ
T1 sequence (P19328 whole entry): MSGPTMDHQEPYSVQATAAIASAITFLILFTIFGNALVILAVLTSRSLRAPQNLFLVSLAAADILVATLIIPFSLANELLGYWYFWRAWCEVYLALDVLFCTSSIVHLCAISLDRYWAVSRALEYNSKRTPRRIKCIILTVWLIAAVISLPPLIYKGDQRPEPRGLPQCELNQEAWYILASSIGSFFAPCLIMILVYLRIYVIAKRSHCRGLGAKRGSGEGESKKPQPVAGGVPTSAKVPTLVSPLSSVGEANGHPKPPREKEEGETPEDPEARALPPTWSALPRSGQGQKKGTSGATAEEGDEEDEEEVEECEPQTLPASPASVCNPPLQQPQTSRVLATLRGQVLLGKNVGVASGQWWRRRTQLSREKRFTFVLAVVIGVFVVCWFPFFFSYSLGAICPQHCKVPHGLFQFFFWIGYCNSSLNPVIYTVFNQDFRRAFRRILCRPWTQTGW
T1 sequence (P22909 whole entry): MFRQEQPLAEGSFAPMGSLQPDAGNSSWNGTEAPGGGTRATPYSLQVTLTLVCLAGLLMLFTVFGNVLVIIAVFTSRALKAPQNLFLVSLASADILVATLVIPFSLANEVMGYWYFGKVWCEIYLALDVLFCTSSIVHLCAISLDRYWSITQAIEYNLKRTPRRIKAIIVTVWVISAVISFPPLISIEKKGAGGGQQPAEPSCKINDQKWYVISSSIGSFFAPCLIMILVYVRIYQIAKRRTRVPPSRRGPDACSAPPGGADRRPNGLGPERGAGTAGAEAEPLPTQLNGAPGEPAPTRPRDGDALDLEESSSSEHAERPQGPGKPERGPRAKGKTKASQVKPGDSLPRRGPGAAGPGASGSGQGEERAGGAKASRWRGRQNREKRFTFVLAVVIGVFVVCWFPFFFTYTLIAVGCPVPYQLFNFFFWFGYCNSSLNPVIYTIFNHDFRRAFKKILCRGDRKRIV
Outline: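 Rat cerebral cortex (male Sprague–Dawley) homogenised in ice-cold 50 mM Tris/HCl pH 7.7, washed by three 50 000g spins, resuspended in 200 volumes. [3H]clonidine 4.0 nM final, 25 °C for 30 min, filtration, scintillation counting. Nonspecific binding with 2 μM phentolamine. Quadruplicate, five concentrations over 16-fold range. IC50 by log-probit; Ki = IC50/(1+[clonidine]/KD).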

[2] = molecular target: T2, Phenylethanolamine N-methyltransferase (Bos taurus, UniProt P10938); test: In vitro inhibitory activity against bovine adrenal phenylethanolamine N-methyl-transferase (PNMT)
T2 sequence (P10938 whole entry): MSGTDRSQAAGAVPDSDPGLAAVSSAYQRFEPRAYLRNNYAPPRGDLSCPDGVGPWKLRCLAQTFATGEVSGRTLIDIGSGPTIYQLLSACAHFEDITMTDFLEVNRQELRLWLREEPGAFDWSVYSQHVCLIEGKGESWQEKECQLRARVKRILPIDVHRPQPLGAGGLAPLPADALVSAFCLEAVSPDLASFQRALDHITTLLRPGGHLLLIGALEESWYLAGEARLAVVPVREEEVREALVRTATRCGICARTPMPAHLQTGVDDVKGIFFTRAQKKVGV

[3] = molecular target: T2, Phenylethanolamine N-methyltransferase; test: In vitro inhibitory activity against bovine adrenal phenylethanolamine N-methyltransferase(PNMT)

SMILES: CS(=O)(=O)c1ccc2c(c1)CNCC2
- Selectivity (Bos taurus): 120
- Ki [1]: 160 µM
- Ki [2]: 1.3 µM

SMILES: NC(=O)c1ccc2c(c1)CNCC2
- Selectivity (Bos taurus): 0.36
- Ki [2]: 64 µM

SMILES: CS(=O)(=O)Nc1ccc2c(c1)CNCC2
- Selectivity (Bos taurus): 0.23

SMILES: NS(=O)(=O)c1ccc2c(c1)CNCC2
- Selectivity (Bos taurus): 180

SMILES: Brc1ccc2c(c1)CNCC2
- Ki [3]: 290 nM

SMILES: O=C(c1ccccc1)c1ccc2c(c1)CNCC2
- Selectivity (Bos taurus): 9.3
- Ki [2]: 2.9 µM

SMILES: Nc1ccc2c(c1)CNCC2
- Selectivity (Bos taurus): 0.11
- Ki [2]: 27 µM

SMILES: O=S(=O)(c1ccccc1)c1ccc2c(c1)CNCC2
- Selectivity (Bos taurus): 1.5
- Ki [1]: 21 µM
- Ki [2]: 14 µM

SMILES: Oc1ccc2c(c1)CNCC2
- Selectivity (Bos taurus): 0.85

SMILES: CC(=O)c1ccc2c(c1)CNCC2
- Selectivity (Bos taurus): 1.2
- Ki [2]: 4.9 µM

SMILES: CC(=O)Nc1ccc2c(c1)CNCC2
- Selectivity (Bos taurus): 0.48
- Ki [1]: 9.1 µM
- Ki [2]: 190 µM

SMILES: O=C(O)c1ccc2c(c1)CNCC2
- Selectivity (Bos taurus): 1
- Ki [2]: 470 µM

SMILES: C=CCS(=O)(=O)c1ccc2c(c1)CNCC2
- Selectivity (Bos taurus): 9.7
- Ki [2]: 9.8 µM

SMILES: NCc1ccc2c(c1)CNCC2
- Selectivity (Bos taurus): 0.0063
- Ki [2]: 1900 µM

SMILES: OCc1ccc2c(c1)CNCC2
- Selectivity (Bos taurus): 0.21
- Ki [2]: 11 µM

SMILES: O=S(=O)(Nc1ccc(Cl)cc1)c1ccc2c(c1)CNCC2
- Selectivity (Bos taurus): 2.4

SMILES: CS(=O)(=O)NCc1ccc2c(c1)CNCC2
- Selectivity (Bos taurus): 0.055

SMILES: N#Cc1ccc2c(c1)CNCC2
- Selectivity (Bos taurus): 5.2
- Ki [2]: 1.4 µM

SMILES: O=S(=O)(c1ccc2c(c1)CNCC2)C(Cl)(Cl)Cl
- Ki [3]: 1300 nM

SMILES: O=[N+]([O-])c1ccc2c(c1)CNCC2
- Selectivity (Bos taurus): 10
- Ki [2]: 0.41 µM

SMILES: C[S+]([O-])c1ccc2c(c1)CNCC2 (configuration not stated)
- Selectivity (Bos taurus): 1.1
- Ki [1]: 51 µM
- Ki [2]: 45 µM

SMILES: CS(=O)(=O)N(c1ccc2c(c1)CNCC2)S(C)(=O)=O
- Selectivity (Bos taurus): 0.042
- Ki [2]: ~4500 µM

SMILES: COC(=O)c1ccc2c(c1)CNCC2
- Selectivity (Bos taurus): 0.68
- Ki [2]: 6.7 µM

SMILES: O=C(c1ccc2c(c1)CNCC2)C(F)(F)F
- Selectivity (Bos taurus): 5.6
- Ki [2]: 5.7 µM

SMILES: COc1ccc2c(c1)CNCC2
- Selectivity (Bos taurus): 0.022
- Ki [2]: 21 µM
